Assay [1] addresses Protein kinase C beta type (Homo sapiens) (UniProt P05771). Put plainly: Inhibition of human recombinant PKCbeta at 1 uM using CREBtide as substrate measured after 15 mins in presence of ATP by LANCE assay relative to control. An outline of the steps: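 Kinase panel run by an outside provider (Eurofins Cerep) in a LANCE assay, single test concentration of 1 µM, results as percent inhibition.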
(TR-FRET usually uses a lanthanide donor and a delayed reading to cut background.)

Assay [2] concerns the target Tyrosine-protein kinase ABL1 (Homo sapiens) (UniProt P00519). Put plainly: Inhibition of recombinant human ABL1 at 1 uM using Ulight-TK peptide as substrate measured after 30 mins in presence of ATP by LANCE assay relative to control.

Structures are written as SMILES.

Sequence of Protein kinase C beta type (Homo sapiens) (P05771 2-671 limits assumed): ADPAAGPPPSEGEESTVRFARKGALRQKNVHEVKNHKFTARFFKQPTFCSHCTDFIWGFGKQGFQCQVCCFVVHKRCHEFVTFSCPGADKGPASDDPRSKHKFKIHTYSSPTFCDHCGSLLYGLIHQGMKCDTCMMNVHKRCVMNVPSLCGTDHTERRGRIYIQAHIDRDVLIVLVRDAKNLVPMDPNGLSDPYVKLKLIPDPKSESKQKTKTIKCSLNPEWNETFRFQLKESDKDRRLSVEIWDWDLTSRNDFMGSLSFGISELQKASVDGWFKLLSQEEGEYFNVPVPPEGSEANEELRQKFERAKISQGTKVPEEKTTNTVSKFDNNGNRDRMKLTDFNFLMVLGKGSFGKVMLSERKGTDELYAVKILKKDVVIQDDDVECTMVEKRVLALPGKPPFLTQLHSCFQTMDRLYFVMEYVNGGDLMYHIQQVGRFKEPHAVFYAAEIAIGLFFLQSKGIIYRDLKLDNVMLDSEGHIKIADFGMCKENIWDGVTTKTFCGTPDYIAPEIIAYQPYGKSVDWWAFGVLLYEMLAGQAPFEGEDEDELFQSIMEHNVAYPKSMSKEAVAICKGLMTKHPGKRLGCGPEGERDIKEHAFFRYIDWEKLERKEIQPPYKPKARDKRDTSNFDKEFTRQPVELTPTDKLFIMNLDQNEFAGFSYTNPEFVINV
Sequence of Tyrosine-protein kinase ABL1 (Homo sapiens) (P00519 whole entry): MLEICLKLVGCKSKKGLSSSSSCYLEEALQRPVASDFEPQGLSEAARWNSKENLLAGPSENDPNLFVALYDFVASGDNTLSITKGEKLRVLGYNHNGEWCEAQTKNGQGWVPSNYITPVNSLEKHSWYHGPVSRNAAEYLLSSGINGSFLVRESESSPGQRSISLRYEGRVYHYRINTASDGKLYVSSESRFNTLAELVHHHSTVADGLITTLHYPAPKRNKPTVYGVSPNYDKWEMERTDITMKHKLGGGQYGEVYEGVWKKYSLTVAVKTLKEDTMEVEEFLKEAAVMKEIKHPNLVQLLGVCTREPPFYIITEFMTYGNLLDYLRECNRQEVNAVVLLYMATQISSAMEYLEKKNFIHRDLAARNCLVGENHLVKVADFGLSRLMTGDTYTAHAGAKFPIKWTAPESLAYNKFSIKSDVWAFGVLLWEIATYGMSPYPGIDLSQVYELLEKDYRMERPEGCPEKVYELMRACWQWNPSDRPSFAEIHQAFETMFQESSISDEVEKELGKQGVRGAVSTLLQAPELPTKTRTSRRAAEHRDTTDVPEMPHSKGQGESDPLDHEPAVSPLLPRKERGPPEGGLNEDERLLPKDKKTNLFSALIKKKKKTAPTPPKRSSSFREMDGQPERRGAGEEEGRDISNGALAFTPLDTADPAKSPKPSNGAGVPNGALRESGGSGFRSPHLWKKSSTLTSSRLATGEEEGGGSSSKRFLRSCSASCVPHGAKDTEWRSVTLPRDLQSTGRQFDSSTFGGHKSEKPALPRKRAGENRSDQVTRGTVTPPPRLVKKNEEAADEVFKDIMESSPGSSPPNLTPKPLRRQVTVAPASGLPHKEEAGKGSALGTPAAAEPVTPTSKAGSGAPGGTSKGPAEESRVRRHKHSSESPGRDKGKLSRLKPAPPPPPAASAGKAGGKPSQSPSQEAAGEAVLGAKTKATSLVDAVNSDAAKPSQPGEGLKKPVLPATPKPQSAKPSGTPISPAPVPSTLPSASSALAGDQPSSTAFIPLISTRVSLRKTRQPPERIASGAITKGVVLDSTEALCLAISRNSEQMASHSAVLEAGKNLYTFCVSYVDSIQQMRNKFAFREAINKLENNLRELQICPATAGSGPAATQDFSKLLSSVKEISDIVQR

In general, inhibition refers to how much of the control response was suppressed. In the case of `CCc1nc(-c2ccc(F)cc2)c(-c2ccnc(NC(=O)C3CC3)c2)[nH]1`, the inhibition in assay [1] was 10.7%; in assay [2], 91.5%.

These data come from ChEMBL document CHEMBL4393708, “Pyridinylimidazoles as dual glycogen synthase kinase 3β/p38α mitogen-activated protein kinase inhibitors” (Eur J Med Chem, 2019).
